According to ChEMBL document CHEMBL4665864, “Indole acrylonitriles as potential anti-hyperglycemic agents: Synthesis, α-glucosidase inhibitory activity and molecular docking studies” (Bioorg Med Chem, 2020):

experiment: Inhibition of Saccharomyces cerevisiae alpha-glucosidase using p-nitrophenyl-alpha-D-glucopyranoside as substrate preincubated with enzyme for 5 mins followed by substrate addition and measured after 30 mins by microplate reader analysis; settings: not given; call rule not given here
How it was run: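 Yeast enzyme solution 2.5 U mL-1 and p-NPG made up in 0.07 M phosphate buffer, pH 6.8. Enzyme, buffer and test compound preincubated 5 min at 37 °C, then 10 mM p-NPG stock added and incubated 30 min at 37 °C. Reaction stopped with 0.2 M Na2CO3, p-nitrophenol read at 405 nm. Percent inhibition taken against buffer-only control; IC50 from dose-response curves of compounds giving ≥50% inhibition.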

SMILES | IC50
N#C/C(=C\c1ccc2ccccc2c1)C(=O)c1c[nH]c2ccccc12 | Not Active
N#C/C(=C\c1ccc(Cl)cc1)C(=O)c1c[nH]c2ccccc12 | Not Active
N#C/C(=C\c1cccc([N+](=O)[O-])c1)C(=O)c1c[nH]c2ccccc12 | Not Active
N#C/C(=C\c1cccc(OCc2ccccc2)c1)C(=O)c1c[nH]c2ccccc12 | Not Active
COc1ccc(/C=C(\C#N)C(=O)c2c[nH]c3ccccc23)c(F)c1 | Not Active
N#C/C(=C\c1cccnc1)C(=O)c1c[nH]c2ccccc12 | Not Active
CN(C)c1ccc(/C=C(\C#N)C(=O)c2c[nH]c3ccccc23)cc1 | Not Active
N#C/C(=C\c1ccc(-c2ccccc2)cc1)C(=O)c1c[nH]c2ccccc12 | Not Active
Cc1ccccc1/C=C(\C#N)C(=O)c1c[nH]c2ccccc12 | Not Active
N#C/C(=C\c1ccncc1)C(=O)c1c[nH]c2ccccc12 | Not Active
N#C/C(=C\c1c(Cl)cccc1Cl)C(=O)c1c[nH]c2ccccc12 | Not Active
N#C/C(=C\c1cc(Cl)cc(Cl)c1O)C(=O)c1c[nH]c2ccccc12 | Not Active
N#C/C(=C\c1ccc(OCc2ccccc2)cc1)C(=O)c1c[nH]c2ccccc12 | Not Active
N#C/C(=C\c1ccco1)C(=O)c1c[nH]c2ccccc12 | Not Active

same assay, conditions: read-out: IC50

SMILES | IC50 [nM]
N#C/C(=C\c1ccc([N+](=O)[O-])cc1)C(=O)c1c[nH]c2ccccc12 | 880
COc1cc(/C=C(\C#N)C(=O)c2c[nH]c3ccccc23)cc(OC)c1Br | 530
N#C/C(=C\c1cccc2ccccc12)C(=O)c1c[nH]c2ccccc12 | 600
COc1ccc(/C=C(\C#N)C(=O)c2c[nH]c3ccccc23)cc1OCc1ccccc1 | 1020
N#C/C(=C\c1ccc2ccc3cccc4ccc1c2c34)C(=O)c1c[nH]c2ccccc12 | 1360
COc1cccc(/C=C(\C#N)C(=O)c2c[nH]c3ccccc23)c1Cl | 950
N#C/C(=C\c1ccccc1OCc1ccccc1)C(=O)c1c[nH]c2ccccc12 | 1190
C[C@H]1O[C@H](O[C@H]2[C@H](O)[C@@H](O)[C@@H](O[C@H]3[C@H](O)[C@@H](O)C(O)O[C@@H]3CO)O[C@@H]2CO)[C@H](O)[C@@H](O)[C@@H]1N[C@H]1C=C(CO)[C@@H](O)[C@H](O)[C@H]1O (some centres not stated) [ACARBOSE] | 2910
